High-throughput results deposited in PubChem BioAssay by several laboratories.
Myeloid diff 2: myeloid differentiation induction; actives 1% (n = 360,000); calls only at 10 µM; AID 624256; ER-HoxA9 myeloid progenitors, lysozyme-GFP differentiation, flow cytometry;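 active = normalized GFP-positive differentiation at or above the plate's own cutoff, the solvent-only control mean plus 3 SD; inconclusive = no clear call, values can overlap the other calls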;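 note: cells exposed to compound for four days before flow analysis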
SKN-1 inh: inhibitors of C. elegans SKN-1; actives 0.49% (n = 360,000); inhibition, % at 21.8 µM; C. elegans VP596 Pgst-4::GFP/RFP ratio, acrylamide-induced, 24 h; AID 624304;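 active = interference check ratio from 0.5 to 1.5 plus GFP to RFP signal ratio inhibition reaching or exceeding a fixed threshold, cut at about 30% in these data, passing the limit was not always enough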
Rce1 inhib: blocks yeast Ras-converting enzyme. yeast membranes, quenched prenylated peptide cleavage fluorescence. actives 0.27% (n = 290,000). calls only. AID 2563;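 active = fall in fluorescence gain of 50% or more versus controls, with final raw signal at or below 3038400; inconclusive = same 50% fall but final raw signal above 3038400; inactive = fall in fluorescence gain under 50%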
T cell modulator: T cell immune modulators affecting CD8 T cell-vesicle binding. actives 0.068% (n = 330,000). response (vesicle binding), % at 7 µM. AID 2052. 2C CD8+ T cell-vesicle binding, flow cytometry; stronger effect = lower value;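 active = response, share of CD8 T cells binding vesicles, and their 90th percentile fluorescence all below set limits, cut at about 80% in these data, passing the limit was not always enough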;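 note: values below 100% mean blocked vesicle binding to the CD8+ T cells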
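material = purified 2C TCR transgenic mouse naive CD8+ T cells | controls = Unloaded micro-vesicles (low), QL9 vesicles with 0.7% DMSO (high) | detection = cytometric PE anti-B7-1 and Alexa647 anti-CD8 signals after 1% paraformaldehyde fixation | incubation = binding step 1.5 h, 37 °C, antibody labelling 20 min, ice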
Rin1 Abl inh: inhibitors of human Rin1-Abl protein interaction; inhibition, % at 7.35 µM; actives 0.4% (n = 360,000); TR-FRET Rin1/Abl binding, biochemical; in the data active = inhibition above about 5%, passing the limit was not always enough
Target sequence (P00519 whole entry, looked up): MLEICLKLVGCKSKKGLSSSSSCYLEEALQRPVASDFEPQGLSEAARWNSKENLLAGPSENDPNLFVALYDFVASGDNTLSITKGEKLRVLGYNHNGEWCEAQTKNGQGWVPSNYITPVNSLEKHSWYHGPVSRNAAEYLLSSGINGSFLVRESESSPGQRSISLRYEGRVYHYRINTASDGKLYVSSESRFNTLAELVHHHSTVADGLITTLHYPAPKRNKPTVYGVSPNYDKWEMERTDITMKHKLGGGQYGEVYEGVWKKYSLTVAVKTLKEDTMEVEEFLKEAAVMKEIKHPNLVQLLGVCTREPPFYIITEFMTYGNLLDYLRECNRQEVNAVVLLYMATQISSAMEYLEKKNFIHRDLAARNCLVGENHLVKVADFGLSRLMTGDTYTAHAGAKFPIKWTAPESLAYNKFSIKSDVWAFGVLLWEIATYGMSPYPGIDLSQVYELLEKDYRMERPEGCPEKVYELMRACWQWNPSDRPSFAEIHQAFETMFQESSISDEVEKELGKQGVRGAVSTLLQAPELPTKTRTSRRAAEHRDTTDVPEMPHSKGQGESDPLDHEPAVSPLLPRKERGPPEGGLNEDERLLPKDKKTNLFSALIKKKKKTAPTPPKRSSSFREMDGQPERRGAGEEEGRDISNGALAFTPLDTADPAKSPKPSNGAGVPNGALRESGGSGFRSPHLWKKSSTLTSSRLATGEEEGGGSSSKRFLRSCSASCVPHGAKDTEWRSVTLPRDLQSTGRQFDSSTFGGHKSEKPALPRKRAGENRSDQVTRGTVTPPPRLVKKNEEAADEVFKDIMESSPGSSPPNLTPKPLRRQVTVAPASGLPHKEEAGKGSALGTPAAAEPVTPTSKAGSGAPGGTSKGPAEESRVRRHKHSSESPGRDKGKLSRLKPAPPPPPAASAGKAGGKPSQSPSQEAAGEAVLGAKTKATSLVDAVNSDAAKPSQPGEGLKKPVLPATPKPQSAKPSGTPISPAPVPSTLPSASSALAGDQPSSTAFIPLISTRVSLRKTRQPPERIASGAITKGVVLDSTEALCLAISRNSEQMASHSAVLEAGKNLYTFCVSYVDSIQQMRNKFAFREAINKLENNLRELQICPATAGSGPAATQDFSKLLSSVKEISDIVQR
Target sequence (Q13671 whole entry, looked up): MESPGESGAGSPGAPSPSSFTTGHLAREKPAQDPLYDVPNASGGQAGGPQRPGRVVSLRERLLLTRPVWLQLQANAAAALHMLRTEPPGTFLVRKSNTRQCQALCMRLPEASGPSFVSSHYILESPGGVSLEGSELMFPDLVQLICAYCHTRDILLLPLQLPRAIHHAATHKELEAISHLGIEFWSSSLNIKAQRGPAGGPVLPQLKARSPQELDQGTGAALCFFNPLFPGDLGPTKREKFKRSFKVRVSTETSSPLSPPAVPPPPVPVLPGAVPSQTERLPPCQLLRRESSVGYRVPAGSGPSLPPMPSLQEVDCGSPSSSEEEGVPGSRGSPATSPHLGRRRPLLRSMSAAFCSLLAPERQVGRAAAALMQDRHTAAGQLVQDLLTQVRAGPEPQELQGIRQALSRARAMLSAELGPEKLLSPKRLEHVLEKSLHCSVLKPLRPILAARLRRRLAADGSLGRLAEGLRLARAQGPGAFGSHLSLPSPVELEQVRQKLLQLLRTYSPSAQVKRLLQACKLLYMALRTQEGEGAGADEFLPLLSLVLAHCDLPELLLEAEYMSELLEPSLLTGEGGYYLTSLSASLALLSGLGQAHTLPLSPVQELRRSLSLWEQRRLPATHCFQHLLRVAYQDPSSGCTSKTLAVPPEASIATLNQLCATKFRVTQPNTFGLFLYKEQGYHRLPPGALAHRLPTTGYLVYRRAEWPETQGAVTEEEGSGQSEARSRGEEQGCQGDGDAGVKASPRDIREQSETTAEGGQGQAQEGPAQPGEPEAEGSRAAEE
GRK2 inh: blocks RNA aptamer binding to human GRK2; actives 0.59% (n = 330,000); P25098; inhibition of aptamer binding, % at 10 µM; bead flow cytometry, FAM-aptamer displacement from GRK2;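 active = inhibition of aptamer binding above 40%, roughly 3 SD of noise, on plates passing a quality check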;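 note: median bead fluorescence of bound FAM aptamer so fluorescent compounds give negative values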
GRK2 CP1: confirmation of human GRK2 inhibitors displacing RNA aptamer. shares compounds with GRK2 inh. bead-bound GRK2, FAM-aptamer displacement, flow cytometry. aptamer displacement, % at 10 µM. actives 4% (n = 2,000);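 active = aptamer displacement above 40%, near three times the noise of non-fluorescent compounds, on plates passing quality checks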;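 note: negative values mostly reflect intrinsic compound fluorescence rather than true enhancement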
Aptamer quench 1: quenches fluorescent RNA aptamer, GRK2 hit artifact; shares compounds with GRK2 inh; Fluorescent RNA aptamer beads, quenching, flow cytometry; stronger effect = higher value; fluorescence change (kMESF span), kMESF (concentration not given with the values); 110 tested, under 10 active;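 active = compounds whose bead fluorescence drops by more than 37 kMESF across the dose range, marking them as dye quenchers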
FAM quench CP1: aptamer fluorescence quenching in GRK2 counter-screen. fluorescence response (% of DMSO), % at 10 µM. Carboxyfluorescein RNA aptamer on beads, flow cytometry quenching; stronger effect = lower value. AID 504580. 2,000 tested, under 10 active. shares compounds with GRK2 inh;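 active = compounds that quench the bead-bound fluorescent RNA probe, cutting fluorescence to under half of the solvent control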;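 note: counterscreen run without GRK2 so only probe quenching by compound is measured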
GRK2 confirm 2: confirmation of human GRK2 inhibitors binding RNA aptamer site; shares compounds with GRK2 inh; 360 tested, under 10 active; AID 504782; bead-bound GRK2, FAM-aptamer displacement, flow cytometry; inhibition of aptamer binding, % at 10 µM;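 active = inhibition of aptamer binding above 40%, about triple the noise seen with nonglowing compounds, on plates passing quality control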;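 note: negative values mostly come from compounds that fluoresce themselves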
FAM quench CP2: quenches fluorescent RNA aptamer, GRK2 hit artifact | shares compounds with GRK2 inh | carboxyfluorescein RNA aptamer beads, flow cytometry quenching; stronger effect = lower value | fluorescence response vs DMSO, % at 10 µM | 360 tested, under 10 active;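 active = response vs DMSO under 50%, meaning signal dropped by over half, treated as fluorescence quencher; inconclusive = no clear call, values can overlap the other calls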;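 note: labelled aptamer on streptavidin beads without GRK2 as a quench counter-screen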
Numbers stand for hits; 0 = inactive; ? = inconclusive; - = no result shown. The list is not random: actives were taken first. Their share in the collection is about 2.6%.

SMILES	Myeloid diff 2	SKN-1 inh	Rce1 inhib	T cell modulator	Rin1 Abl inh	GRK2 inh	GRK2 CP1	FAM quench CP1	others
CC(C)=C1C2CCC1C1C(=O)N(c3ccc4c(c3)OCO4)C(=O)C21 (centres undefined)	0	0	0	0	0	48.0	-	-	GRK2 confirm 2=0;FAM quench CP2=0
O=C(O)c1ccc(/C=C2\SC(=S)N(NC(=O)c3ccccc3[N+](=O)[O-])C2=O)cc1	0	0	0	0	0	47.0	0	0
Cc1ccccc1-c1cc(C(=O)NCc2cccs2)nn1CC1CC(c2cccc([N+](=O)[O-])c2)=NO1 (centres undefined)	0	0	-	0	0	0	0	0
COc1cc(C(=O)NNC(=O)Cc2cccs2)cc(OC)c1OC	0	0	-	0	0	0	-	-
Cc1ccc(S(=O)(=O)NCc2ccccc2)cc1C(=O)NC(C)c1ccc(S(N)(=O)=O)cc1 (centres undefined)	0	0	-	-	0	-	-	-
CC(C)NC(=O)N(C)C[C@@H]1OCc2cnnn2CCCC(=O)N([C@H](C)CO)C[C@H]1C	0	0	-	-	0	-	-	-
CC(=O)Oc1ccc2c(=O)c(-c3ccccc3)coc2c1	0	0	0	0	0	0	0	0
Cc1cc(NC(=O)C2CCN(S(=O)(=O)c3cnc[nH]3)CC2)ccc1Br	0	0	0	0	0	43.0	0	0
Cn1c(=O)c2c(ncn2CC(=O)N2CCc3ccccc3C2)n(C)c1=O	0	0	0	0	0	58	0	0
O=S(=O)(c1ccc2c(c1)OCCO2)N1CCN(S(=O)(=O)c2ccccn2)CC1	0	0	-	0	0	0	-	-
CCOc1ccc(/C=C(\C#N)C(=O)NC2CC2)c(OCC)c1	0	0	-	0	0	0	-	-
O=c1[nH]c(=O)n(Cc2ccccc2)c2nc(-c3ccc(C(F)(F)F)cc3)n(CCO)c12	0	0	0	0	0	0	-	-
O=c1c2c([N+](=O)[O-])cc([N+](=O)[O-])cc2sn1Cc1ccccc1	0	0	0	0	0	0	-	-
OC1(c2cccc(C(F)(F)F)c2)CCN(Cc2nnnn2Cc2ccccc2)CC1	0	0	0	0	0	93	0	0
COc1ccc(OC)c(NC(=O)COC(=O)c2c3c(nc4ccccc24)CCCC3)c1	?	0	0	0	0	73.0	0	0
Cc1cc(SCC(=O)OC/C(O)=C(\C#N)c2nc3ccccc3[nH]2)c(C)cc1Br	0	0	0	0	0	0	-	-
CN(C)C(CNC(=O)C1CCCN(C(=O)c2ccc(Cl)cc2)C1)c1ccco1 (centres undefined)	0	0	-	0	0	68.0	0	0
Cc1nn(C)c(C(=O)N2CCc3ccccc32)c1Br	0	0	0	0	0	41.0	-	-	GRK2 confirm 2=0;FAM quench CP2=0
CCCCn1c(N)c(N(CCOC)C(=O)C2CC(=O)N(c3ccc(CC)cc3)C2)c(=O)[nH]c1=O (centres undefined)	0	0	-	0	0	0	-	-
C=CCOc1ccc(C2C(C(=O)c3ccco3)=C(O)C(=O)N2c2nnc(C)s2)cc1 (centres undefined)	0	0	0	0	0	73.0	0	0
CCOc1cccc(/C(O)=C2/C(=O)C(=O)N(CCOC)C2c2ccco2)c1 (centres undefined)	0	0	0	0	0	47	0	0
CC(C)C(NC(=O)c1ccccc1F)C(=O)NCc1ccc(F)cc1 (centres undefined)	0	0	0	0	0	0	-	-
Cc1nn(-c2ccc(Cl)cc2)c(=O)c2ccccc12	0	0	0	0	0	96.0	0	0
COc1cc2c3nnc(-c4ccccc4)c-3cn(Cc3ccc(F)cc3)c2cc1OC	0	0	0	0	0	0	-	-
Cc1cccc(C)c1Nc1nnc(SCC(=O)NC2CCS(=O)(=O)C2)s1 (centres undefined)	0	0	0	0	0	0	-	-
SMILES	Myeloid diff 2	SKN-1 inh	Rce1 inhib	T cell modulator	Rin1 Abl inh	GRK2 inh	GRK2 CP1	FAM quench CP1	others
COCCNC(=O)c1ccc(Cl)c(S(=O)(=O)Nc2cccc(C)c2C)c1	0	0	0	0	0	65	-	-	GRK2 confirm 2=0;FAM quench CP2=0
CC(C)=NN1C(c2nonc2N)=NOC1(C)C	0	0	-	0	0	0	0	0
Cc1ccc(F)cc1NC(=O)CSc1nnc(CNC(=O)c2ccco2)n1C	0	0	0	0	0	70	0	0
CCC(=O)Oc1ccc2c(C)cc(=O)oc2c1C(=O)CC	0	0	0	0	0	100.0	0	0
O=C(CCNC(=O)c1ccc([N+](=O)[O-])cc1)Nc1ccc(F)c(F)c1F	0	0	0	0	0	0	-	-
COc1ccc(C(=O)C[n+]2cc(Br)cc3ccccc32)cc1[N+](=O)[O-]	0	0	0	0	0	0	-	-
O=C(CSC1=NS(=O)(=O)c2ccccc2N1)Nc1nccs1	0	0	0	0	0	0	-	-
CCN1/C(=C/c2ccc3cccc(C)c3[n+]2CC)Sc2ccccc21	?	49.2	0	0	0	91.0	68.8	0	Aptamer quench 1=0
CC(=O)NCCNc1nc2c(-c3cccc(C)c3)nnn2c2ccccc12	?	0	0	0	0	65.0	0	0
COc1ccc(CNS(=O)(=O)c2ccc3c(c2)C(C)(C)C(=O)N3C)cc1	0	0	0	0	0	0	-	-
CNC(=S)Nc1ccc(-c2nc3ccc(C)cc3s2)cc1	0	0	0	0	0	0	-	-
O=C(NCc1ccccn1)C(=O)NCC1OCCN1S(=O)(=O)c1ccc(Cl)cc1 (centres undefined)	0	0	0	0	0	0	-	-
COC(=O)c1cc(-c2ccc(OC)cc2)n[nH]1	0	0	0	0	0	0	-	-
CC(C)Sc1nc2c(c(=O)[nH]1)C(c1cccs1)C1=C(CC(C)(C)CC1=O)N2 (centres undefined)	0	0	0	0	0	0	-	-
COc1cccc(COC(=O)C2CC(=O)N(Cc3ccco3)C2)c1OC (centres undefined)	?	0	0	0	0	0	-	-
CCOC(=O)c1ccc(NC(=O)c2nc[nH]c2C(=O)N[C@@H](C)C(=O)OC(C)(C)C)cc1	0	0	0	0	0	0	-	-
COc1ccc(-c2nn(-c3ccccc3)cc2/C=C2/SC(=S)N(CCC(=O)O)C2=O)c(C)c1	0	0	0	0	0	80.0	0	0
O=C(Nc1cccc(C(F)(F)F)c1)c1csc(-c2ccncc2)n1	0	0	0	0	0	0	-	-
Cc1cc(N/C=C/C(=O)c2ccc(Br)cc2)no1	0	0	-	0	0	77.0	0	0
